From PubChem
NPY Y1 blocker = blocks the human neuropeptide Y Y1 receptor; HEK293-CNG Y1 cells, membrane potential fluorescence; NPY at EC95, then isoproterenol; inhibition, % at 3.6 µM; 200,000 compounds, 1% hits; AID 1040; P25929;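 active = inhibition above the campaign mean inhibition of all tested compounds plus 3 SD, cut at about 20% in these data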;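 also: 0% = DMSO wells given NPY plus isoproterenol and 100% = isoproterenol alone without NPY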
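Benchmarks – high control isoproterenol alone, low control NPY with isoproterenol · Material – HEK293 Y1/CNG channel cell line · Times – dye 3 h, compound 60 min room temperature, stimulation 45 min · Probe or stimulus – NPY (25 nM), isoproterenol (1 µM), Ro 20-1724 (25 µM) · Evaluation – % inhibition of NPY effect · Signal – fluorescence, membrane potential probe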
NPY-Y1 PAM-ag = potentiates or activates human NPY-Y1 receptor; P25929; NPY-Y1 expressing cells, potentiator/agonist activation; activation, % at 3.6 µM; 220,000 compounds, 0.37% hits; in the data active = activation above about 33%, passing the limit was not always enough;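 also: cells stimulated with NPY at EC10 then isoproterenol at EC100; 0% = low agonist plus stimulus and 100% = saturating agonist plus stimulus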
NPY2 pot ag = potentiators or agonists of human neuropeptide Y receptor Y2 | 220,000 compounds, 0.45% hits | P49146 | AID 1359 | cells expressing NPY-Y2, potentiator/agonist read-out | activation, % at 3.6 µM; in the data active = activation above about 27%;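 also: cells stimulated with NPY near EC25 plus isoproterenol at EC100; 0% = vehicle plus submaximal agonist and 100% = vehicle plus saturating agonist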
Target sequence (P49146 whole entry, looked up): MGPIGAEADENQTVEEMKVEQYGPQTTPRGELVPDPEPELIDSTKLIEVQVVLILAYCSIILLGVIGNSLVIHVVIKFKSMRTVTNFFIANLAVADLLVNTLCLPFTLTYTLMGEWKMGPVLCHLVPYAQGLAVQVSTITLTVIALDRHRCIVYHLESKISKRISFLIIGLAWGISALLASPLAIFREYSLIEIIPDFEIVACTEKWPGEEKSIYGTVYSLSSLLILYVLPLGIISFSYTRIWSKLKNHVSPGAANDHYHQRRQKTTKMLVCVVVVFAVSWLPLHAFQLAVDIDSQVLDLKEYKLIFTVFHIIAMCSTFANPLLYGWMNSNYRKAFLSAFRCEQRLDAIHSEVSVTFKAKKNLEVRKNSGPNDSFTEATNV
Furin inh = human furin inhibition | inhibition, % at 20 µM or 30 µM | P09958 | 220,000 compounds, 0.061% hits | purified furin, fluorogenic substrate cleavage | AID 463115; in the data active = inhibition above about 25%
NPY-Y2 antag = NPY-Y2 (human) receptor antagonism. inhibition, % at 2.7 µM. AID 793. 140,000 compounds, 0.99% hits. NPY-Y2 expressing cells, antagonist mode; in the data active = inhibition above about 17%;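 also: 0% = vehicle with agonist challenge and 100% = reference antagonist with challenge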
KCC2 mod = modulates chloride dependent transport by human KCC2 | Q9H2X9 | KCC2 cells, thallium flux FluoZin-2 fluorescence | B-score of Tl+ flux slope (higher = more flux/activation; lower = inhibition) at 10 µM | 190,000 compounds, 2.2% hits | AID 1456;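 active = thallium flux slope and its plate-corrected score both differing from the plate sample mean at a set confidence after two filtering rounds, in either direction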;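 also: slope of fluorescence scaled to starting intensity during 10 to 20 s after thallium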
The depositor's hits bear a star; i = inactive; · = no result shown; ! = a repeat was not active. An excerpt weighted towards active compounds, which were near 3.7% of everything screened.

SMILES | NPY Y1 blocker | NPY-Y1 PAM-ag | NPY2 pot ag | Furin inh | NPY-Y2 antag | KCC2 mod
COC(=O)c1c(NC(=O)CN2CCN(Cc3ccc4c(c3)OCO4)CC2)sc(C)c1C | 48* | -95 | -51 | -20 | 38* | ·
COc1cc2c(cc1OC)-c1cc(NC3CC3)nc(=O)n1CC2 | 11 | -7 | 2 | -125 | 4 | ·
NC(=O)CSc1nnc(-c2cccs2)n1Cc1ccco1 | · | 9 | -8 | -24 | · | -1.3
COc1ccccc1N1CCN(CC(O)COc2cccc3ccccc23)CC1 (configuration not stated) | -7 | 88* | 66*! | -9 | 6 | 0.7
COc1ccc(CC(=O)Nc2nn(C)c3nc4c(C)cccc4cc23)cc1 | · | -21 | -4 | -17 | · | -0.86
CCN(CC)C(=S)NC(=O)c1ccc(OC)c(Br)c1 | 0 | -6 | 4 | 11 | 1 | 96*
COc1ccc(Cl)cc1N1C(=O)/C(=C\c2sccc2C)N=C1SCC(=O)NC1CC1 | 6 | -38 | -2 | -10 | 5 | -0.4
NNc1nc(-c2ccccc2Cl)nc2sc3c(c12)CCCC3 | -2 | -19 | -15 | -15 | -1 | -0.0086
COCCNC(=S)N/N=C(\C)c1cccc(OC)c1 | 6 | -13 | 2 | -11 | · | 0.75
COc1ccccc1NC(=O)CSc1nc(N)cc(N)n1 | 2 | -3 | 19 | -29 | 0 | ·
Cc1onc(-c2c(Cl)cccc2Cl)c1C(=O)N=C(N)N1CC(C)OC(C)C1 (configuration not stated) | · | 11 | 2 | -31 | · | 2.1
COc1cccc(-c2nnc(SCC3CNC(=O)O3)n2-c2ccc(Cl)cc2)c1 (configuration not stated) | -2 | 1 | 9 | -20 | 3 | -0.098
Cc1ccc(NC(=O)CNCCCN2CCOCC2)cc1S(=O)(=O)N1CCCCC1 | · | -13 | -1 | -15 | · | 0.0022
O=C(CN1C(=O)C2CC=CCC2C1=O)Nc1ccc(S(=O)(=O)Nc2nccs2)cc1 (configuration not stated) | · | 6 | -5 | -25 | · | -0.73
COC(=O)c1ccc(NC(=O)c2cccc(Cl)c2)o1 | 6 | -9 | -6 | -22 | 2 | 0.03
CCNC(=S)Nc1scc(-c2ccccc2)c1C(=O)OCC | 8 | -18 | -10 | -5 | -1 | 42*
CC(=O)N(C)c1ccc(NC(=O)c2ccc([N+](=O)[O-])cc2Cl)cc1 | -5 | 3 | -9 | -6 | -2 | 0.07
O=c1[nH]cnc2c1sc1nc(-c3ccccc3)c3c(c12)CCCC3 | 8 | 3 | -6 | -14 | 3 | 0.017
CCN(CC)c1nc2ccccc2c(N)c1-c1ccccc1 | 29* | -10 | -14 | 15 | 23* | -1.2
O=C(OCCN1C(=O)c2cccc3c(N4CCOCC4)ccc(c23)C1=O)c1ccc(Cl)cc1Cl | 0 | -6 | 7 | 0 | 10 | i
S=C(Nc1cccc(Cl)c1)Nc1ccccc1Oc1ccccc1 | 0 | -26 | -29 | 1 | 0 | 5.4*
Cc1ccc(S(=O)(=O)N2CC3CCCN3c3ccc(C(F)(F)F)cc32)cc1 (configuration not stated) | -7 | 18 | 28* | -17 | 0 | ·
CCN1CC(CN(C)Cc2cn(-c3ccc(C)cc3)nc2-c2cccc(C)c2)CC1=O (configuration not stated) | 7 | -13 | -13 | -20 | · | -0.15
[O-][n+]1c2c(nc3c1-c1ccccc1C3O)CCCC2 (configuration not stated) | 5 | 12 | 0 | -15 | · | ·
COc1cccc(/C=N/NC(=O)CNC(=O)c2ccc(S(=O)(=O)N3CCCC3)cc2)c1OC | -1 | 20 | 5 | -29 | · | 0.29
SMILES | NPY Y1 blocker | NPY-Y1 PAM-ag | NPY2 pot ag | Furin inh | NPY-Y2 antag | KCC2 mod
O=C(NC(=S)Nc1ccccc1Cl)c1csnn1 | -5 | 1 | 18 | -14 | 1 | 17*
NS(=O)(=O)c1ccc(NC(=O)COC(=O)CCc2ccc(S(=O)(=O)N3CCOCC3)cc2)cc1 | · | -15 | 5 | -6 | · | 0.079
CSc1nc(-c2ccccc2)[nH]c(=S)c1C(C)=O | -3 | 3 | 6 | -22 | 2 | 21*
CCN(CC)c1ccc(C(=O)OCC(=O)N(C(C)C)C(C)C)cc1 | -2 | 17 | 4 | -10 | · | 0.15
CC(C)NCC(O)c1ccc(NS(C)(=O)=O)cc1 (configuration not stated) | -15 | 96* | 78 | · | · | 0.57
COc1ccccc1/C=C/C(=O)OCC(=O)NCCC1=CCCCC1 | 10 | -29 | -19 | -15 | · | -1.4
COC(=O)N(NC(=O)C(O)(CCC(C)C)CCC(C)C)c1ccccc1 | 52* | -40 | -15 | -7 | 26* | -1.1
Cc1ccccc1NC(=O)C(=O)N/N=C/c1cccc(Br)c1 | 6 | -13 | 2 | -14 | 4 | 0.68
COc1ccc(C(=O)NNC(=O)CSc2nnc(-c3cccnc3)n2C)cc1 | 3 | 10 | 7 | -14 | · | -0.36
COc1ccc(NC(C)=O)cc1NC(=O)c1ccc2ccccc2c1 | 1 | -13 | -3 | -35 | · | -0.57
CNc1nc(NCCOC23CC4CC(CC(C4)C2)C3)nc(OCC(F)(F)F)n1 | -2 | 7 | -3 | 29* | 2 | 0.4
O=C1CCC(=O)N1c1nc2n(n1)C(c1ccccc1)C=C(c1ccc(Br)cc1)N2 (configuration not stated) | -6 | 89* | 7 | -10 | 0 | ·
S=c1[nH]nc(COc2ccccc2)n1/N=C/c1ccncc1 | 11 | -1 | 4 | -21 | · | -0.51
CCN(CC)S(=O)(=O)c1ccc(NC(=O)C2c3ccccc3Oc3ccccc32)cc1 | 6 | -6 | 3 | -23 | 1 | 0.27
O=C(/C=C/c1cccc2ccccc12)NCCC1=CCCCC1 | 32* | -50 | -21 | -27 | 22* | 0.69
CCN(Cc1ccccc1)c1ccc(N=Nc2nn(C)c(C)c2[N+](=O)[O-])cc1 | -11 | 58* | 41* | 2 | -5 | -1.1
CCCCc1ccc(NC(=O)c2cnccn2)cc1 | 2 | 24 | -1 | -34 | · | -0.52
O=C(N/N=C/c1ccc(Cl)cc1)c1sccc1OCc1ccc(F)cc1 | 109* | -227 | -153 | -16 | 113* | -0.68
OC(COc1ccccc1Cl)CN1CCN(CC(O)COc2ccccc2Cl)CC1 (configuration not stated) | -14 | 86* | 48* | -22 | 4 | -0.6
S=C(Nc1ccccc1Oc1ccccc1)NC1CCCC1 | 3 | -5 | -5 | 1 | · | -0.43
